From ChEMBL document CHEMBL3044632, “Synthesis, crystal structure, and biological activity of 4-methyl-1,2,3-thiadiazole-containing 1,2,4-triazolo[3,4-b][1,3,4]thiadiazoles” (J Agric Food Chem, 2010)

Legend:
Nicotiana tabacum = experiment: Phytotoxicity against Nicotiana tabacum (tobacco) plant at 50 to 500 ug/mL; assay type: organism-based; settings: in vivo
Tobacco mosaic virus [1] = experiment: Antiviral activity against Tobacco mosaic virus (TMV) infected leaves assessed as viral inhibition at 100 ug/mL at 25 degC for 72 hr; assay type: functional
How it was run: (§1)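 Systemic acquired resistance induction was assayed in a tobacco–TMV system. The antivirus inhibition ratio was calculated from the average number of viral lesions on inoculated leaves, relative to the corresponding control.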

Tobacco mosaic virus [2] = experiment: Antiviral activity against Tobacco mosaic virus (TMV) infected leaves assessed as viral inhibition at 500 ug/mL at 25 degC for 72 hr; assay type: functional; how it was run: as §1
Thanatephorus cucumeris = experiment: Fungicide activity against Thanatephorus cucumeris assessed as growth inhibition at 50 ug/mL at 24 to 26 degC measured after 2 days; assay type: functional; settings: 48 h, read-out: GI
[3] = system: Botryosphaeria berengeriana; experiment: Fungicide activity against Botryosphaeria berengeriana assessed as growth inhibition at 50 ug/mL at 24 to 26 degC measured after 2 days; assay type: functional; settings: 48 h, read-out: GI
Phytophthora infestans = experiment: Fungicide activity against Phytophthora infestans assessed as growth inhibition at 50 ug/mL at 24 to 26 degC measured after 2 days; assay type: functional; settings: 48 h, read-out: GI
Fusarium graminearum = experiment: Fungicide activity against Fusarium graminearum assessed as growth inhibition at 50 ug/mL at 24 to 26 degC measured after 2 days; assay type: functional; settings: 48 h, read-out: GI
Fusarium oxysporum = experiment: Fungicide activity against Fusarium oxysporum assessed as growth inhibition at 50 ug/mL at 24 to 26 degC measured after 2 days; assay type: functional; settings: 48 h, read-out: GI
Colletotrichum lagenaria = experiment: Fungicide activity against Colletotrichum lagenaria assessed as growth inhibition at 50 ug/mL at 24 to 26 degC measured after 2 days; assay type: functional; settings: 48 h, read-out: GI
Cercospora beticola = experiment: Fungicide activity against Cercospora beticola assessed as growth inhibition at 50 ug/mL at 24 to 26 degC measured after 2 days; assay type: functional; settings: 48 h, read-out: GI
Mycosphaerella arachidis = experiment: Fungicide activity against Mycosphaerella arachidis assessed as growth inhibition at 50 ug/mL at 24 to 26 degC measured after 2 days; assay type: functional; settings: 48 h, read-out: GI
Botrytis cinerea = experiment: Fungicide activity against Botryotinia fuckeliana assessed as growth inhibition at 50 ug/mL at 24 to 26 degC measured after 2 days; assay type: functional; settings: 48 h, read-out: GI
Alternaria solani = experiment: Fungicide activity against Alternaria solani assessed as growth inhibition at 50 ug/mL at 24 to 26 degC measured after 2 days; assay type: functional; settings: 48 h, read-out: GI
Tobacco mosaic virus [4] = experiment: Antiviral activity against Tobacco mosaic virus (TMV) infected leaves assessed as viral inhibition at 50 ug/mL at 25 degC for 72 hr; assay type: functional; how it was run: as §1
Puccinia triticina = experiment: Fungicide activity against Puccinia triticina assessed as growth inhibition at 50 ug/mL at 24 to 26 degC measured after 2 days; assay type: functional; settings: 48 h, read-out: GI
Rhizoctonia solani = experiment: Fungicide activity against Rhizoctonia solani Kuhn assessed as growth inhibition at 50 ug/mL at 24 to 26 degC measured after 2 days; assay type: functional; settings: 48 h, read-out: GI

SMILES | Activity (Nicotiana tabacum) | inhibition at 100 µg/mL (Tobacco mosaic virus [1]) | inhibition at 500 µg/mL (Tobacco mosaic virus [2]) | inhibition of growth at 50 µg/mL (Thanatephorus cucumeris) | inhibition of growth at 50 µg/mL [3] | inhibition of growth at 50 µg/mL (Phytophthora infestans) | inhibition of growth at 50 µg/mL (Fusarium graminearum) | inhibition of growth at 50 µg/mL (Fusarium oxysporum) | inhibition of growth at 50 µg/mL (Colletotrichum lagenaria) | inhibition of growth at 50 µg/mL (Cercospora beticola) | inhibition of growth at 50 µg/mL (Mycosphaerella arachidis) | inhibition of growth at 50 µg/mL (Botrytis cinerea) | inhibition of growth at 50 µg/mL (Alternaria solani) | inhibition at 50 µg/mL (Tobacco mosaic virus [4]) | inhibition of growth at 50 µg/mL (Puccinia triticina) | inhibition of growth at 50 µg/mL (Rhizoctonia solani)
Cc1nnsc1C1=NNC2SC(c3ccc([N+](=O)[O-])cc3)=NN12 (configuration not stated) | Toxic | 16.7% | 52.9% | 32.4% | 34.9% | 22.2% | 11.9% | 20.9% | 13.8% | 14.3% | 30.8% | 60% | 26.7% | – | – | –
Cc1nnsc1C1=NNC2SC(C(C)(C)C)=NN12 (configuration not stated) | Toxic | – | – | 56.7% | 17.7% | 14.7% | – | 13.9% | 5.88% | 23.8% | 36.4% | – | 16.7% | 7.89% | 26.3% | –
CCc1cc(C2=NN3C(c4snnc4C)=NNC3S2)nn1C (configuration not stated) | Toxic | – | – | 30.4% | 12.8% | 4.8% | – | 47.2% | 0% | 0% | 7.7% | – | 9.5% | 34.8% | 10% | 19.4%
Cc1nnsc1C1=NNC2SC(c3ccco3)=NN12 (configuration not stated) | Toxic | 20% | 23.5% | 45.1% | 29% | 14.7% | – | 22.2% | 0% | 42.9% | 36.4% | – | 43.3% | – | 21% | –
COc1cccc(C2=NN3C(c4snnc4C)=NNC3S2)c1 (configuration not stated) | Toxic | – | – | 60.8% | 45.2% | 17.3% | – | 19.4% | 0% | 14.3% | 18.2% | – | 23.3% | 0% | 31.6% | –
COc1ccccc1C1=NN2C(c3snnc3C)=NNC2S1 (configuration not stated) | Toxic | – | – | 32.8% | 24.4% | 11.1% | 18.2% | 17.2% | 27.3% | 30% | 25% | 50% | 30% | 40% | – | –
Cc1nnsc1C1=NNC2SC(c3c(Cl)cccc3Cl)=NN12 (configuration not stated) | Toxic | – | – | 42.3% | 37.2% | 20% | 14.3% | 13.9% | 20.7% | 28.6% | 23.1% | 64.4% | 23.7% | 12.5% | – | –
CCCC1=NN2C(c3snnc3C)=NNC2S1 (configuration not stated) | Toxic | – | – | 77.8% | 40.5% | 75.8% | 75% | 93% | 50% | 33.3% | 62.1% | 84.9% | 34.4% | 0% | – | –
Cc1nnsc1C1=NNC2SC(c3c(-c4ccccc4)noc3C)=NN12 (configuration not stated) | Toxic | – | – | 25.4% | 8.9% | 7.4% | 27.3% | 13.8% | 13.6% | 10% | 30% | 46.2% | 33.3% | 14.6% | – | –
